Results published in ChEMBL document CHEMBL1126958, “Quinolinecarboxylic acids. 3. Synthesis and antibacterial evaluation of 2-substituted-7-oxo-2,3-dihydro-7H-pyrido[1,2,3-de] [1,4]benzothiazine-6-carboxylic acids related to rufloxacin” (J Med Chem, 1993).
Values after ≈ are worked out from the molar mass of the structure shown.

Legend:
Escherichia coli = experiment: Minimal inhibitory concentration against Escherichia coli ISF 432 strain; assay type: functional
Procedure, shortened: (§1)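 Agar dilution on TSA agar; compounds added by 2-fold dilution to melted medium at 50 °C just before pouring. Organisms stored at –80 °C, diluted in peptonated water to 1–2 × 10^7 CFU, applied with multipoint inoculator. MIC = lowest concentration preventing visible growth after 24 h at 35 °C.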

Enterobacter cloacae = experiment: Minimal inhibitory concentration against Enterobacter cloacae OMNFI174 strain; assay type: functional; procedure, shortened: as §1
Klebsiella pneumoniae = experiment: Minimal inhibitory concentration against Klebsiella pneumoniae ATCC 10031 strain; assay type: functional; procedure, shortened: as §1
Proteus vulgaris = experiment: Minimal inhibitory concentration against Proteus vulgaris CNUR6 strain; assay type: functional; procedure, shortened: as §1
Pseudomonas aeruginosa = experiment: Minimal inhibitory concentration against Pseudomonas aeruginosa ATCC 9027 strain; assay type: functional; procedure, shortened: as §1
[1] = Minimal inhibitory concentration against Shigella enteritidis strain; assay type: functional; procedure, shortened: as §1
Enterococcus faecalis = experiment: Minimal inhibitory concentration against Streptococcus faecalis LEP strain; assay type: functional; procedure, shortened: as §1
Staphylococcus aureus = experiment: Minimal inhibitory concentration against […] aureus ATCC 6538 strain; assay type: functional; procedure, shortened: as §1
[2] = Urinary excretion in rat after 0-4 hours of oral administration at 50 mg/kg; assay type: ADME, organism-based; parameters: dose 50 mg/kg, route oral; settings: urine
Procedure, shortened: (§2)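 Fasted male Wistar rats, three per group, dosed orally at 50 mg/kg. Urine collected over 0-4, 4-8 and 8-24 h, diluted 1:100 in ultrapure water, then treated with water and 70% perchloric acid, vortexed and centrifuged. Supernatant analysed by HPLC with pH 2.8 KH2PO4/phosphoric acid mobile phase. Result given as % of administered dose excreted.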

[3] = Urinary excretion in rat after 4-8 hours of oral administration at 50 mg/kg; assay type: ADME, organism-based; parameters: dose 50 mg/kg, route oral; settings: urine; procedure, shortened: as §2
[4] = Urinary excretion in rat after 8-24 hours of oral administration at 50 mg/kg; assay type: ADME, organism-based; parameters: dose 50 mg/kg, route oral; settings: urine; procedure, shortened: as §2

SMILES | MIC (Escherichia coli) | MIC (Enterobacter cloacae) | MIC (Klebsiella pneumoniae) | MIC (Proteus vulgaris) | MIC (Pseudomonas aeruginosa) | MIC [1] | MIC (Enterococcus faecalis) | MIC (Staphylococcus aureus) | dose excreted [2] | dose excreted [3] | dose excreted [4]
O=C(O)c1cn2c3c(c(Cl)c(F)cc3c1=O)SC(c1ccccc1F)C2 (stereo not drawn) | 0.5 µg/mL (≈ 1.27 µM) | > 64 µg/mL | 0.5 µg/mL (≈ 1.27 µM) | > 64 µg/mL | > 64 µg/mL | > 64 µg/mL | 4 µg/mL (≈ 10.2 µM) | 8 µg/mL (≈ 20.3 µM) |  |  | 
CC1Cn2cc(C(=O)O)c(=O)c3cc(F)c(N4CCN(Cc5ccc(F)cc5F)CC4)c(c32)S1 (stereo not drawn) | 8 µg/mL (≈ 16.3 µM) | > 64 µg/mL | > 64 µg/mL | > 64 µg/mL | > 64 µg/mL | > 64 µg/mL | 64 µg/mL (≈ 131 µM) | 32 µg/mL (≈ 65.4 µM) |  |  | 
CC1Cn2cc(C(=O)O)c(=O)c3cc(F)c(N4CCN(Cc5ccccc5C(F)(F)F)CC4)c(c32)S1 (stereo not drawn) | 8 µg/mL (≈ 15.3 µM) | > 64 µg/mL | 8 µg/mL (≈ 15.3 µM) | > 64 µg/mL | > 64 µg/mL | > 64 µg/mL | > 64 µg/mL | > 64 µg/mL |  |  | 
CC1Cn2cc(C(=O)O)c(=O)c3cc(F)c(N4CCCNCC4)c(c32)S1 (stereo not drawn) | 4 µg/mL (≈ 10.6 µM) | 8 µg/mL (≈ 21.2 µM) | 1 µg/mL (≈ 2.65 µM) | 64 µg/mL (≈ 170 µM) | > 64 µg/mL | 32 µg/mL (≈ 84.8 µM) | 32 µg/mL (≈ 84.8 µM) | 2 µg/mL (≈ 5.3 µM) |  |  | 
CN1CCN(c2c(F)cc3c(=O)c(C(=O)O)cn4c3c2SC(c2ccc(F)cc2)C4)CC1 (stereo not drawn) | 8 µg/mL (≈ 17.5 µM) | 32 µg/mL (≈ 69.9 µM) | > 64 µg/mL | > 64 µg/mL | > 64 µg/mL | 64 µg/mL (≈ 140 µM) | 64 µg/mL (≈ 140 µM) | 16 µg/mL (≈ 35 µM) |  |  | 
CC1Cn2cc(C(=O)O)c(=O)c3cc(F)c(Cl)c(c32)S1 (stereo not drawn) | 0.12 µg/mL (≈ 0.382 µM) | 2 µg/mL (≈ 6.37 µM) | 8 µg/mL (≈ 25.5 µM) | > 64 µg/mL | 32 µg/mL (≈ 102 µM) | 4 µg/mL (≈ 12.7 µM) | 32 µg/mL (≈ 102 µM) | 2 µg/mL (≈ 6.37 µM) |  |  | 
CC1Cn2cc(C(=O)O)c(=O)c3cc(F)c(N4CCN(S(=O)(=O)c5ccc(F)cc5)CC4)c(c32)S1 (stereo not drawn) | 2 µg/mL (≈ 3.83 µM) | 8 µg/mL (≈ 15.3 µM) | 1 µg/mL (≈ 1.92 µM) | > 64 µg/mL | > 64 µg/mL | 8 µg/mL (≈ 15.3 µM) | 16 µg/mL (≈ 30.7 µM) | 4 µg/mL (≈ 7.67 µM) |  |  | 
O=C(O)c1cn2c3c(c(N4CCNCC4)c(F)cc3c1=O)SC(c1ccc(F)cc1)C2 (stereo not drawn) | 2 µg/mL (≈ 4.51 µM) | 32 µg/mL (≈ 72.2 µM) | 16 µg/mL (≈ 36.1 µM) | > 64 µg/mL | > 64 µg/mL | 32 µg/mL (≈ 72.2 µM) | 16 µg/mL (≈ 36.1 µM) | 16 µg/mL (≈ 36.1 µM) |  |  | 
O=C(O)c1cn2c3c(c(Cl)c(F)cc3c1=O)SC(c1ccc(F)cc1)C2 (stereo not drawn) | 0.25 µg/mL (≈ 0.635 µM) | 8 µg/mL (≈ 20.3 µM) | 0.25 µg/mL (≈ 0.635 µM) | > 64 µg/mL | > 64 µg/mL | > 64 µg/mL | 8 µg/mL (≈ 20.3 µM) | 4 µg/mL (≈ 10.2 µM) |  |  | 
O=C(O)c1cn2c3c(c(Cl)c(F)cc3c1=O)SC(c1cccc(F)c1)C2 (stereo not drawn) | 2 µg/mL (≈ 5.08 µM) | > 64 µg/mL | 2 µg/mL (≈ 5.08 µM) | > 64 µg/mL | > 64 µg/mL | > 64 µg/mL | 32 µg/mL (≈ 81.3 µM) | 2 µg/mL (≈ 5.08 µM) |  |  | 
O=C(O)c1cn2c3c(c(N4CCNCC4)c(F)cc3c1=O)SCC2 |  |  |  |  |  |  |  |  | 2.73% | 5.59% | 11.5%
